Several values for one entry are separate records, joined by “and”; a condition that tells them apart may be missing. Identical values can stand only once. Activity calls are given as the source filed them.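 The calls were made as follows: active = signal drop with fitted AC50 no more than twice the top valid dose in every repeat run; inconclusive = mixed run calls, flat 30 to 70% drop, or poor fit; inactive = the rest.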

This assay concerns SK-MEL-5 viability, CellTiter-Glo ATP luminescence, 24 h. In words: SK-MEL-5 parental cell viability, dose response, orthogonal assay for MITF inhibitor project, CellTiter-Glo luminescence, dry powder, set 4 (AID 624366). The method, boiled down:
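Material: parental SK-MEL-5 melanoma cells; amount: 3000 SK-MEL-5 cells per well; buffer or medium: medium without phenol red; compound dosing: pin-transferred multi-dose series; schedule: 24 h compound exposure at 37 °C, 5 min room-temperature detection; detection: CellTiter-Glo luminescence measuring cellular ATP; read-out basis: viability via ATP level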
Background: ATP-based viability assays read luminescence as a measure of living cells.
For `CCN1CCN(C2=C(NS(=O)(=O)c3ccc(Br)s3)C(=O)c3ccccc3C2=O)CC1`, the AC50 was > 70 µM (inactive). Turning to `O=C(NC1=C(N2CCCCC2)C(=O)c2ccccc2C1=O)c1ccc(Br)cc1`, the AC50 is > 70 µM (inactive). Consider `C[C@@H](NC1=C(Nc2ccccc2)C(=O)c2ccccc2C1=O)c1ccccc1`, for which the AC50 is > 70 µM (inactive). Take `O=C1C=C(NS(=O)(=O)c2ccc(Br)cc2)C(=O)c2ccccc21`: the concentration at half-maximal activity (AC50) is 10 µM. Turning to `O=C1C=C(Nc2ccccc2)C(=O)c2ccccc21`, the AC50 was 3.44 µM and 3.95 µM.

With `CC(=O)N(C)C1=C(N2CCCCC2)C(=O)c2ccccc2C1=O`, the concentration at half-maximal activity (AC50) is 6.71 µM. The value for `O=C1C(Nc2ccccc2)=C(N2CCSCC2)C(=O)c2ccccc21` was > 70 µM (inactive); that for `CCN(CC)CCNC1=C(Nc2ccccc2)C(=O)c2ccccc2C1=O` was > 70 µM (inactive); that for `CCN1CCN(C2=C(NC(=O)c3ccc(Br)cc3)C(=O)c3ccccc3C2=O)CC1` was 11 µM. With `CNC1=CC(=O)c2ccccc2C1=O`, the AC50 is > 70 µM (inactive). As to `CC1CCN(CC(CS(=O)(=O)c2ccc([N+](=O)[O-])cc2)N2CCC(C)CC2)CC1` (stereo not given), the AC50 is > 70 µM (inactive).

With `O=C1C(Nc2ccccc2)=C(c2ccccc2)C(=O)c2ccccc21`, the AC50 was 27.3 µM. In the case of `NC1=C(NS(=O)(=O)c2ccc(Br)cc2)C(=O)c2ccccc2C1=O`, the half-maximal activity concentration (AC50) was 28.1 µM.

Consider `O=C1C(NS(=O)(=O)c2ccc(Br)s2)=C(N2CCOCC2)C(=O)c2ccccc21`, for which the half-maximal activity concentration (AC50) is 27.6 µM.

Regarding `COC1=C(NS(=O)(=O)c2ccc(Br)cc2)C(=O)c2ccccc2C1=O`, the AC50 was 11.3 µM. On to `CN1CCN(C2=C(NC(=O)c3ccc(Br)cc3)C(=O)c3ccccc3C2=O)CC1`, for which the AC50 was 8 µM. For the molecule `CCN(CC)CCCNC1=C(Nc2ccccc2)C(=O)c2ccccc2C1=O`, the half-maximal activity concentration (AC50) was 24.4 µM. Take `NC1=C(NS(=O)(=O)c2cccs2)C(=O)c2ccccc2C1=O`: the concentration at half-maximal activity (AC50) is 11.3 µM.

`NC1=C(NC(=O)c2ccccc2)C(=O)c2ccccc2C1=O`: the half-maximal activity concentration (AC50) was 12.3 µM. Then `CC(=O)N(C)C1=C(N2CCN(C)CC2)C(=O)c2ccccc2C1=O`, with 5.48 µM; and `O=C(NC1=C(N2CCSCC2)C(=O)c2ccccc2C1=O)c1ccc(Br)cc1`, with > 70 µM (inactive). As for `O=C1C=C(NS(=O)(=O)c2cccs2)C(=O)c2ccccc21`, the AC50 is 9.28 µM. Take `NC1=C(NS(=O)(=O)c2ccccc2)C(=O)c2ccccc2C1=O`: the half-maximal activity concentration (AC50) is 14 µM. For `COC1=C(NS(=O)(=O)c2ccccc2)C(=O)c2ccccc2C1=O`, the half-maximal activity concentration (AC50) was 15.8 µM.

Consider `O=C1C(Nc2ccccc2)=C(N2CCCCC2)C(=O)c2ccccc21`, for which the AC50 was 25.3 µM. As to `C=C1C(=O)OC2C1CC/C(C)=C\CCC1(C)OC21` (stereo not given), the AC50 is > 70 µM (inactive). Turning to `O=C1C(NS(=O)(=O)c2ccccc2)=C(c2ccccc2)C(=O)c2ccccc21`, the AC50 is > 70 µM (inactive). For the molecule `O=C1C(Nc2ccccc2)=C(NS(=O)(=O)c2ccccc2[N+](=O)[O-])C(=O)c2ccccc21`, the AC50 is > 70 µM (inactive). On to `O=C(NC1=C(N2CCOCC2)C(=O)c2ccccc2C1=O)c1ccc(Br)cc1`, for which the AC50 is > 70 µM (inactive). In the case of `CN1CCN(C2=C(Nc3ccccc3)C(=O)c3ccccc3C2=O)CC1`, the AC50 is 34.2 µM.

Consider `CN1CCN(C2=C(NS(=O)(=O)c3ccc(Br)s3)C(=O)c3ccccc3C2=O)CC1`, for which the AC50 was 23.6 µM. For `O=C1C(NS(=O)(=O)c2ccc(Br)s2)=C(N2CCCCC2)C(=O)c2ccccc21`, the concentration at half-maximal activity (AC50) is 23.9 µM. In the case of `O=C1C=C(NS(=O)(=O)c2ccccc2)C(=O)c2ccccc21`, the half-maximal activity concentration (AC50) is 5.83 µM. Consider `COC1=C(NS(=O)(=O)c2cccs2)C(=O)c2ccccc2C1=O`, for which the concentration at half-maximal activity (AC50) was 23.7 µM. For the molecule `NC1=CC(=O)c2ccccc2C1=O`, the concentration at half-maximal activity (AC50) was 11 µM. In the case of `COC1=C(Nc2ccccc2)C(=O)c2ccccc2C1=O`, the AC50 was 3.02 µM. Take `C=CCNC1=C(Cl)C(=O)c2ccccc2C1=O`: the AC50 is 15.4 µM. Then `Cc1nc2ccccc2n1/N=C/c1ccc([N+](=O)[O-])s1`, with > 70 µM (inactive); and `NC1=C(c2ccc(OC(F)(F)F)cc2)C(=O)c2ccccc2C1=O`, with > 70 µM (inactive); and `C=CCNC1=C(N(C)C(C)=O)C(=O)c2ccccc2C1=O`, with 0.843 µM.

What is called AC50 is the concentration at which the activity in the assay is half-maximal.

Source of the values: PubChem BioAssay AID624366 (Broad Institute, 2012).
